According to ChEMBL document CHEMBL1221342, “Synthesis and in vitro antitumor activity of new 4,5-dihydropyrazole derivatives” (Bioorg Med Chem, 2010):
pIC50: −log10 of the molar value.

How the values were obtained:
NCI-H522 = test: Growth inhibition of human NCI-H522 cells after 48 hrs by SRB assay; type: functional; conditions: NCI-H522, 48 h
Procedure, shortened: (§1)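 NCI 60-cell-line screen. Cells grown in RPMI1640 with 5% fetal calf serum and 2 mM L-glutamine, with inoculum density set by cell line. Preincubated 24 h, then given compound in DMSO at 10^-4 to 10^-8 M (five 10-fold steps) for 48 h continuous exposure. Growth measured by SRB protein assay. GI50, TGI and LC50 reported as –log molar.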

UO-31 = test: Growth inhibition of human UO31 cells after 48 hrs by SRB assay; type: functional; conditions: UO-31, 48 h; procedure, shortened: as §1
U-251 = test: Growth inhibition of human U251 cells after 48 hrs by SRB assay; type: functional; conditions: U-251, 48 h; procedure, shortened: as §1
[1] = Growth inhibition of human […] cells after 48 hrs by SRB assay; type: functional; procedure, shortened: as §1
CAKI-1 = test: Growth inhibition of human Caki1 cells after 48 hrs by SRB assay; type: functional; conditions: CAKI-1, 48 h; procedure, shortened: as §1
MOLT-4 = test: Growth inhibition of human MOLT4 cells after 48 hrs by SRB assay; type: functional; conditions: MOLT-4, 48 h; procedure, shortened: as §1
OVCAR-8 = test: Growth inhibition of human OVCAR8 cells after 48 hrs by SRB assay; type: functional; conditions: OVCAR-8, 48 h; procedure, shortened: as §1
PC-3 = test: Growth inhibition of human PC3 cells after 48 hrs by SRB assay; type: functional; conditions: PC-3, 48 h; procedure, shortened: as §1
SF-268 = test: Growth inhibition of human SF268 cells after 48 hrs by SRB assay; type: functional; conditions: SF-268, 48 h; procedure, shortened: as §1
OVCAR-4 = test: Growth inhibition of human OVCAR4 cells after 48 hrs by SRB assay; type: functional; conditions: OVCAR-4, 48 h; procedure, shortened: as §1
K562 = test: Growth inhibition of human K562 cells after 48 hrs by SRB assay; type: functional; conditions: K562, 48 h; procedure, shortened: as §1
MCF7 = test: Growth inhibition of human MCF7 cells after 48 hrs by SRB assay; type: functional; conditions: MCF7, 48 h; procedure, shortened: as §1
SW-620 = test: Growth inhibition of human SW620 cells after 48 hrs by SRB assay; type: functional; conditions: SW-620, 48 h; procedure, shortened: as §1
HT-29 = test: Growth inhibition of human HT-29 cells after 48 hrs by SRB assay; type: functional; conditions: HT-29, 48 h; procedure, shortened: as §1
NCI-H460 = test: Cytotoxicity against human NCI-H460 cells after 72 hrs by SRB assay; type: functional, cell-based; conditions: NCI-H460, 72 h
Procedure, shortened: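 NCI-H460 (ATCC) cells seeded in 96-well plates in growth medium. Scalar drug concentrations added 24 h after plating, then 72 h exposure. Surviving cells stained with sulforhodamine B, OD read at 570 nm. IC50 (50% growth inhibition) fitted from dose–response curves. Mean ± SE of at least three independent experiments.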

SNB-75 = test: Growth inhibition of human SNB75 cells after 48 hrs by SRB assay; type: functional; conditions: SNB-75, 48 h; procedure, shortened: as §1
SK-OV-3 = test: Growth inhibition of human SKOV3 cells after 48 hrs by SRB assay; type: functional; conditions: SK-OV-3, 48 h; procedure, shortened: as §1
HCT-116 = test: Growth inhibition of human HCT116 cells after 48 hrs by SRB assay; type: functional; conditions: HCT-116, 48 h; procedure, shortened: as §1
SK-MEL-2 = test: Growth inhibition of human SK-MEL-2 cells after 48 hrs by SRB assay; type: functional; conditions: SK-MEL-2, 48 h; procedure, shortened: as §1
SR = test: Growth inhibition of human SR cells after 48 hrs by SRB assay; type: functional; procedure, shortened: as §1
COLO 205 = test: Growth inhibition of human COLO205 cells after 48 hrs by SRB assay; type: functional; conditions: COLO 205, 48 h; procedure, shortened: as §1
HOP-62 = test: Growth inhibition of human HOP62 cells after 48 hrs by SRB assay; type: functional; conditions: HOP-62, 48 h; procedure, shortened: as §1
T47D = test: Growth inhibition of human T47D cells after 48 hrs by SRB assay; type: functional; conditions: read-out: pTGI (converted); procedure, shortened: as §1
DU-145 = test: Growth inhibition of human DU145 cells after 48 hrs by SRB assay; type: functional; conditions: DU-145, 48 h; procedure, shortened: as §1
SF-295 = test: Growth inhibition of human SF295 cells after 48 hrs by SRB assay; type: functional; conditions: SF-295, 48 h; procedure, shortened: as §1
SK-MEL-5 = test: Growth inhibition of human SK-MEL-5 cells after 48 hrs by SRB assay; type: functional; conditions: SK-MEL-5, 48 h; procedure, shortened: as §1
Malme-3M = test: Growth inhibition of human MALME-3M cells after 48 hrs by SRB assay; type: functional; procedure, shortened: as §1
BT-549 = test: Growth inhibition of human BT549 cells after 48 hrs by SRB assay; type: functional; conditions: BT-549, 48 h; procedure, shortened: as §1
MDA-MB-435 = test: Growth inhibition of human MDA-MB-435 cells after 48 hrs by SRB assay; type: functional; conditions: MDA-MB-435, 48 h; procedure, shortened: as §1
TK-10 = test: Growth inhibition of human TK10 cells after 48 hrs by SRB assay; type: functional; conditions: TK-10, 48 h; procedure, shortened: as §1
CCRF-CEM = test: Growth inhibition of human CCRF-CEM cells after 48 hrs by SRB assay; type: functional; procedure, shortened: as §1
HCT-15 = test: Growth inhibition of human HCT15 cells after 48 hrs by SRB assay; type: functional; conditions: HCT-15, 48 h; procedure, shortened: as §1
SF-539 = test: Growth inhibition of human SF539 cells after 48 hrs by SRB assay; type: functional; conditions: SF-539, 48 h; procedure, shortened: as §1
NCI-H322M = test: Growth inhibition of human NCI-H322M cells after 48 hrs by SRB assay; type: functional; procedure, shortened: as §1
UACC-62 = test: Growth inhibition of human UACC62 cells after 48 hrs by SRB assay; type: functional; conditions: UACC-62, 48 h; procedure, shortened: as §1

Molecule `CCN(CC)c1ccc(C2CC(c3cc(OC)c(OC)c(OC)c3)=NN2)cc1` (configuration not stated) has a GI50 (NCI-H522) of 251 nM, a TGI (NCI-H522; read-out: pTGI (converted)) of 2000 nM and a GI50 (UO-31) of 794 nM. The TGI (UO-31; read-out: pTGI (converted)) was greater than 100000 nM, the GI50 (U-251) was 398 nM and the TGI (U-251; read-out: pTGI (converted)) was greater than 100000 nM. The GI50 [1] was 398 nM, the TGI ([1]; read-out: pTGI (converted)) was 3980 nM and the GI50 (CAKI-1) was 200 nM. It also gave a TGI (CAKI-1; read-out: pTGI (converted)) of 794 nM, a GI50 (MOLT-4) of 1260 nM and a TGI (MOLT-4; read-out: pTGI (converted)) of 5010 nM. The GI50 (OVCAR-8) was 398 nM, the TGI (OVCAR-8; read-out: pTGI (converted)) was 7940 nM and the GI50 (PC-3) was 316 nM. It also gave a TGI (PC-3; read-out: pTGI (converted)) of 63100 nM, a GI50 (SF-268) of 794 nM and a GI50 (OVCAR-4) of 1000 nM. For the same molecule, the TGI (OVCAR-4; read-out: pTGI (converted)) was greater than 100000 nM, the GI50 (K562) was 398 nM and the TGI (K562; read-out: pTGI (converted)) was 12600 nM. For the same molecule, the GI50 (MCF7) was 158 nM, the TGI (MCF7; read-out: pTGI (converted)) was 1580 nM and the GI50 (SW-620) was 398 nM. The TGI (SW-620; read-out: pTGI (converted)) was greater than 100000 nM, the GI50 (HT-29) was 316 nM and the TGI (HT-29; read-out: pTGI (converted)) was greater than 100000 nM. For the same molecule, the pIC50 (NCI-H460) was 6.52, the GI50 (SNB-75) was 200 nM and the TGI (SNB-75; read-out: pTGI (converted)) was 631 nM. For the same molecule, the GI50 (SK-OV-3) was 501 nM, the TGI (SK-OV-3; read-out: pTGI (converted)) was greater than 100000 nM and the GI50 (HCT-116) was 251 nM. It also gave a TGI (HCT-116; read-out: pTGI (converted)) of 1000 nM, a GI50 (SK-MEL-2) of 1580 nM and a TGI (SK-MEL-2; read-out: pTGI (converted)) greater than 100000 nM. It also gave a GI50 (SR) of 251 nM, a TGI (SR; read-out: pTGI (converted)) of 1000 nM and a GI50 (COLO 205) of 398 nM. For the same molecule, the TGI (COLO 205; read-out: pTGI (converted)) was 1580 nM, the GI50 (HOP-62) was 316 nM and the TGI (HOP-62; read-out: pTGI (converted)) was 3980 nM. The TGI (T47D) was greater than 100000 nM, the GI50 (DU-145) was 398 nM and the TGI (DU-145; read-out: pTGI (converted)) was 1580 nM. It also gave a GI50 (SF-295) of 100 nM, a TGI (SF-295; read-out: pTGI (converted)) of 316 nM and a GI50 (SK-MEL-5) of 794 nM. For the same molecule, the TGI (SK-MEL-5; read-out: pTGI (converted)) was 3160 nM, the GI50 (Malme-3M) was 20000 nM and the TGI (Malme-3M; read-out: pTGI (converted)) was greater than 100000 nM. It also gave a GI50 (BT-549) of 398 nM, a TGI (BT-549; read-out: pTGI (converted)) of 5010 nM and a GI50 (MDA-MB-435) of 158 nM. The TGI (MDA-MB-435; read-out: pTGI (converted)) was 316 nM, the GI50 (TK-10) was 39800 nM and the TGI (TK-10; read-out: pTGI (converted)) was greater than 100000 nM. It also gave a GI50 (CCRF-CEM) of 200 nM, a TGI (CCRF-CEM; read-out: pTGI (converted)) of 631 nM and a GI50 (HCT-15) of 631 nM. The TGI (HCT-15; read-out: pTGI (converted)) was greater than 100000 nM, the GI50 (SF-539) was 316 nM and the TGI (SF-539; read-out: pTGI (converted)) was 1260 nM. For the same molecule, the GI50 (NCI-H322M) was greater than 100000 nM, the TGI (NCI-H322M; read-out: pTGI (converted)) was greater than 100000 nM and the GI50 (UACC-62) was 398 nM. The TGI (UACC-62; read-out: pTGI (converted)) was 50100 nM.
